Sampled rows, rich in hits. Any-hit rate of the full collection: about 3.5%.
RGS4 pot: potentiators or activators of RGS4; hit rate 0.92% among 310,000; B-score at 10 µM; HEK293 M3R/inducible RGS4, carbachol calcium flux Fluo4; stronger effect = lower value;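 active means B-score of the integrated calcium signal more than 4 SD below the library mean, with starting fluorescence not abnormally high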;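 further: negative B-score means reduced calcium response which marks RGS4 activation or potentiation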
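Test system: HEK293 cells with stable M3R and inducible RGS4; also added: carbachol at ECmax as muscarinic agonist stimulus; schedule: dye loading 30 min 37 °C, buffer rest 30 min RT; technique: kinetic calcium fluorescence imaging with Fluo4-AM dye, 2 µM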
MrgX1 antagonist: antagonists of human MrgX1 receptor. MRGX1-HEK293 calcium flux, Fluo-4, BAM8-22 antagonism; stronger effect = lower value. B-score at 10 µM. hit rate 1.3% among 310,000;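 active means calcium-response B-score plate-corrected more than 3 library SD below zero, starting fluorescence within 5 deviations, no agonist response on first addition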;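 further: peak minus trough fluorescence over baseline after final BAM8-22 challenge near maximal dose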
Target sequence (Q96LB2 whole entry, looked up): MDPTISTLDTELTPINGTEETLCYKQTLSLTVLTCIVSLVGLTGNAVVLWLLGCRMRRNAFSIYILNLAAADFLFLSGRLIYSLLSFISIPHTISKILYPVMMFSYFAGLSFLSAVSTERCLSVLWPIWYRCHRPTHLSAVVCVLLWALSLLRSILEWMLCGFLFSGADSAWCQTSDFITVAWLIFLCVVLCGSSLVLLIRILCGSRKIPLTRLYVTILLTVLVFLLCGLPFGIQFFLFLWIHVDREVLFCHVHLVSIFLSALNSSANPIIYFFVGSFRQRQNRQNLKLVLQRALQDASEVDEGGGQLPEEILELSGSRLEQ
RGS4 inh: human RGS4 inhibition; HEK293 M3R/RGS4 inducible, Fluo-4 calcium flux; stronger effect = higher value; triggered by carbachol at its EC20; B-score at 10 µM; P49798; hit rate 0.45% among 310,000;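 active means B-score, a plate-corrected calcium signal, over three deviations above library mean, with baseline fluorescence within five deviations of library mean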;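 further: RGS4 expression induced by doxycycline in cells with stable M3 receptor; B-score is computed from the integrated fluorescence ratio over baseline after carbachol; higher B-score means a larger calcium signal and so more RGS4 inhibition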
Target sequence (P49798 whole entry, looked up): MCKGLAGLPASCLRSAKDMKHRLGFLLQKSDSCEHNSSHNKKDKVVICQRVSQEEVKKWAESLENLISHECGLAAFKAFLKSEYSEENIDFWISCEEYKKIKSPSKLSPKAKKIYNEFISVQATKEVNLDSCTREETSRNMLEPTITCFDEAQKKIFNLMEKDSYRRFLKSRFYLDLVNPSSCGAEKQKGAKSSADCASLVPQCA
MrgX1 allo act: allosterically activates human MrgX1 receptor signaling; MrgX1-HEK293, Fluo-4 calcium flux, FDSS; stronger effect = higher value; B-score at 10 µM; hit rate 0.63% among 310,000; AID 588675;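 active means plate-corrected calcium response at least 3 library SD above typical, normal starting fluorescence, not activating the receptor alone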;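 further: compound read alongside a low EC10 to EC30 dose of BAM8-22 agonist; peak minus trough fluorescence over baseline measured at the second addition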
MrgX1 ag: agonists of human MrgX1 receptor | Q96LB2 | MrgX1-HEK293 cells, Fluo-4 calcium fluorescence, agonist mode; stronger effect = higher value | B-score at 10 µM | hit rate 0.44% among 310,000;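 active means calcium response B-score plate-corrected fluorescence ratio at least 3 library SD, with starting fluorescence B-score inside 5 SD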
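Assay system: stable human MrgX1 HEK293 cell line. Quantity: 15,000 cells per well. Schedule: cells plated overnight, dye loaded 0.5 h 37 °C, 0.5 h room temperature. Detection: Fluo-4 NW calcium-flux fluorescence, kinetic read. Read-out basis: peak-minus-minimum fluorescence over baseline, converted to B scores. Control set: positive and negative control wells on each plate.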
RGS4 block valid: RGS4 inhibitor validation; HEK293 M3R/RGS4, carbachol calcium Fluo-4 fluorescence; carbachol added at its EC20; 0 = buffer wells, 100 = carbachol control; AID 492999; shares compounds with RGS4 inh; calcium response, % at 10 µM; hit rate 65% among 1,700;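 active means duplicate-averaged calcium response above the buffer-only control mean plus 5 SD of those controls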;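 further: integrated fluorescence ratio F max minus min over baseline F0; higher response in RGS4-induced cells means RGS4 inhibition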
RGS4 uninduced: non-induced cell nonspecific activity of RGS4 inhibitors; HEK293 M3R non-induced, carbachol calcium Fluo-4; submaximal (EC20) carbachol stimulus; buffer wells 0%, carbachol control wells 100%; shares compounds with RGS4 inh; AID 493000; hit rate 20% among 1,900; activity (percent), % at 10 µM; call rule not given here;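 further: RGS4 induction absent so cells express M3R without RGS4; higher means more calcium signal and flags a non-specific hit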
RGS4 inh ctr2: second counter-screen for RGS4 inhibitors: non-induced cells without carbachol; shares compounds with RGS4 inh; HEK293 M3R/RGS4 non-induced, Fluo-4 calcium, no carbachol; normalised: buffer wells 0%, carbachol wells 100%; calcium response (agonist-mode artifact), % at 10 µM; hit rate 22% among 1,900;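 active means duplicate-averaged calcium rise in uninduced cells above buffer wells' mean plus 5 SD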
An asterisk follows results filed as active; i = inactive; . = not tested or not shown.

SMILES	RGS4 pot	MrgX1 antagonist	RGS4 inh	MrgX1 allo act	MrgX1 ag	RGS4 block valid	RGS4 uninduced	RGS4 inh ctr2
NC[C@@H]1O[C@H](O[C@H]2[C@@H](O)[C@H](O[C@@H]3[C@@H](O)[C@H](N)C[C@H](N)[C@H]3O[C@H]3O[C@H](CO)[C@@H](O)[C@H](O)[C@H]3N)O[C@@H]2CO)[C@H](N)[C@@H](O)[C@@H]1O	i	i	i	i	i	.	.	.
O=c1[nH]c2cc3c(cc2cc1CN(Cc1cccnc1)Cc1nnnn1Cc1ccco1)OCCO3	i	i	i	i	i	i	i	i
COc1ccc(/C=C(\C#N)c2nc3ccccc3[nH]2)cc1O	i	.	i	.	.	.	.	.
O=C(C1=C(O)C(=O)N(Cc2ccco2)C1c1cccc(O)c1)c1ccco1 (centres undefined)	i	i	4.67*	i	i	5.5%*	i	i
COc1ccc(-c2nc3ccccc3nc2-c2ccccc2)cc1OC	i	i	i	i	i	.	.	.
COc1ccc(CN(C)C(=O)c2cccc(NS(=O)(=O)c3ccccc3)c2)c(OC)c1	i	i	i	i	i	.	.	.
O=C(/C=C\NCC(=O)c1ccccc1)c1ccc2ccccc2c1	i	i	6.52*	i	i	16.5%*	30.0%*	i
COc1ccc2c(c1)c(C(=O)CN1CCCCC1)c(C)n2C	i	i	i	i	i	.	.	.
COc1cccc(-c2nc(C=O)cs2)c1	i	i	5.03*	i	i	5.0%*	i	i
CCCCn1c(SCC(=O)NCc2ccco2)nc2ccc(N3CCOCC3)cc2c1=O	i	i	5.01*	i	i	i	i	i
C=CCN1C=C2C(=O)C(C)(OC(=O)c3ccc(OC)cc3)C(=O)C(c3ccco3)=C2C=C1CCCC (centres undefined)	i	i	i	i	i	i	i	i
CCOC(=O)c1ccc(NC(=O)c2c(Cl)cc(C)nc2C)cc1	i	i	i	i	i	.	.	.
COC(=O)CSc1[nH]c2cc(C)ccc2c1[N+](=O)[O-]	i	i	16.4*	i	i	44.0%*	i	i
CCc1nnc(NC(=O)c2cc(-c3cccnc3)nc3ccccc23)s1	i	i	i	i	i	.	i	i
O=C1c2ccccc2NC(c2ccc(-c3cccc([N+](=O)[O-])c3)o2)N1O (centres undefined)	i	i	i	i	i	.	i	i
CCOC(=O)N1CCC(N2CCN(Cc3ccccc3)C(CCO)C2)CC1 (centres undefined)	i	i	i	i	i	.	.	.
Cc1cc(C)nc(S/C=C/C(=O)c2ccccc2F)n1	i	i	5.8*	i	i	5.0%*	i	i
Cc1nc2c(=O)n(C)c(=O)n(C)c2nc1Cl	i	i	11.9*	i	i	36.5%*	i	i
CCOC(=O)COc1ccc(/C=C/[N+](=O)[O-])c(OCC(=O)OCC)c1	i	i	11.3*	i	i	24.5%*	33.5%*	i
CC(C)(C)OC(=O)N1CCC(c2cc(-c3cccs3)n[nH]2)CC1	i	i	4.96*	i	i	17.0%*	i	i
COc1ccc(Cn2c(=O)c3[nH]cnc3n(-c3ccccc3C)c2=O)cc1	i	i	7.78*	i	i	15.0%*	38.0%*	i
Nc1ccc(C(=O)N/N=C\C=C\c2ccc([N+](=O)[O-])cc2)cc1	i	i	i	i	i	.	.	.
Cc1cc(C)nc(SCC(=O)c2ccc(F)cc2F)n1	i	i	i	i	i	.	.	.
COc1ccc2c(c1OC)C(=O)OC2Nc1nc(-c2ccc([N+](=O)[O-])cc2)cs1 (centres undefined)	i	i	i	i	i	i	i	i
N#Cc1ccccc1NC(=O)C1SC(=Nc2ccccc2)C(C(=O)Nc2ccc(Cl)cc2)=C1N (centres undefined)	i	i	5.8*	i	i	i	i	i
SMILES	RGS4 pot	MrgX1 antagonist	RGS4 inh	MrgX1 allo act	MrgX1 ag	RGS4 block valid	RGS4 uninduced	RGS4 inh ctr2
O=C(/C=C/c1ccncc1)c1ccc2c(c1)OCCO2	i	i	7.46*	i	i	32.5%*	i	i
CC(C)(C)C(=O)COC(=O)c1ccc2c(c1)C(=O)N(Cc1ccco1)C2=O	i	i	i	i	i	.	.	.
COc1ccc(/C=C\C(=O)c2c(O)ccc3c(C)cc(=O)oc23)cc1OC	i	i	6.74*	i	i	8.0%*	i	i
Cc1ccc(-c2cc(-c3ccccc3)nc(N)c2C#N)o1	i	i	i	i	i	i	i	i
COc1cccc(/C=C/C(=O)c2c(O)cc(C)oc2=O)c1O	i	i	7.33*	i	i	37.0%*	i	i
O=C(O)c1ccc(Nc2nc(-c3cc4ccccc4oc3=O)cs2)cc1O	i	.	15.2*	.	.	40.0%*	i	12.0%*
Nc1ccc(C23CC4CC(CC(C4)C2)C3)cc1	i	i	7.94*	i	i	13.0%*	i	i
COc1ccc2nc(-c3ccco3)c(-c3ccco3)nc2c1	i	i	5.82*	i	i	i	i	31.5%*
CCOC(=O)c1sc(N2C(=O)C(O)=C(C(=O)c3ccc(C)o3)C2c2cccc([N+](=O)[O-])c2)nc1C (centres undefined)	i	i	7.34*	i	i	23.5%*	i	i
CCOC(=O)/C(C#N)=C/c1cn(CCC(=O)O)nc1-c1ccc(Cl)cc1	i	i	i	i	i	i	i	i
CCCC1=NN2C(=N)/C(=C\c3cc(C)n(Cc4ccccc4)c3C)C(=O)N=C2S1	i	i	i	i	i	.	.	.
